# Reference: PubChem BioAssay AID651952 (The Scripps Research Institute Molecular Screening Center, 2012)
# Among all 2,400 compounds or so, about 940 (39%) were called active. Only a sample is shown. A number with no mark means an inactive call.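 Rule for the calls: active = inhibition above the plate's mean compound inhibition plus 3 SD, computed per plate (cut at about 22% in these data); inactive = the rest.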
# Assay: inhibition of ATP-evoked calcium response in CHO-Ga16 cells, counter-screen for TAAR1 agonist project, cell-based, fluorescence (AID 651952);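 note: 0% = EC80 ATP with DMSO and 100% = DMSO wells without ATP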
# Settings: CHO-Ga16 ATP-induced calcium, Fluo-8 fluorescence; at 3 µM; hits give high values
# Summary of the method: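 replicates = triplicate wells per compound | material = CHO-Gα16 parent cell line without hTAAR1 | incubation = 17–24 h seeding, dye 75 min 37 °C, 30 min RT | measure = percent inhibition from peak-to-pre-ATP-basal fluorescence ratio, scaled between controls | signal = Fluo-8 fluorescence, Ex 470–495 nm, Em 515–575 nm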
row,SMILES,inhibition
1,NCC(O)c1ccc(O)cc1 (centres undefined),3.87%
2,O=C1NC(=O)N(Cc2ccco2)C(=O)/C1=C\c1ccc(-c2ccc(F)cc2)o1,44% (active)
3,Clc1ccc2nc3c(c(-c4ccccc4)c2c1)CNCC3,0.28%
4,CCCCC(=O)N/N=C/c1c(O)n(CC)c(=S)n(CC)c1=O,64.5% (active)
5,Cc1cccc(N2C(=O)NC(=O)/C(=C\c3cnn(-c4ccccc4)c3)C2=O)c1,40.6% (active)
6,CCC(=NCCc1ccccc1)c1c(O)n(C2CCCCC2)c(=O)[nH]c1=O,21.1%
7,COc1ccc(Br)cc1CNCCc1cccc(Cl)c1,14.7%
8,CC(Cc1ccccc1)NC=O (centres undefined),11.2%
9,c1ccc(CCNC2CCCCCC2)cc1,2.61%
